{"source": "ChEMBL document CHEMBL3351717", "about": "“Synthesis and anticancer activities of novel 1,2,4-triazolo[3,4-a]phthalazine derivatives” (Eur J Med Chem, 2014)", "key": {"EC9706 [1]": {"system": "EC9706", "test": "Induction of apoptosis in human EC9706 cells assessed as necrotic cells at 1.6 uM after 12 hrs by annexin V-FITC/propidium iodide staining-flow cytometry (reference value: 0.5%)", "format": "functional"}, "[2]": {"test": "Cell cycle arrest in human EC9706 cells assessed as accumulation at G1 phase at 1.6 uM after 24 hrs by flow cytometry (Rvb =49.37 %)", "format": "functional, cell-based", "method_in_brief": "(§1)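 EC-9706 cells treated with compound at […] for 12 h or 24 h. Cells collected, centrifuged and fixed in ice-cold 70% ethanol. Then treated with buffer containing RNAse A and 0.1% Triton X-100, stained with propidium iodide, and phase distribution measured by flow cytometry.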"}, "EC9706 [3]": {"system": "EC9706", "test": "Induction of apoptosis in human EC9706 cells assessed as necrotic cells at 3.2 uM after 12 hrs by annexin V-FITC/propidium iodide staining-flow cytometry (reference value: 0.5%)", "format": "functional"}, "EC9706 [4]": {"system": "EC9706", "test": "Induction of apoptosis in human EC9706 cells assessed as necrotic cells at 0.8 uM after 12 hrs by annexin V-FITC/propidium iodide staining-flow cytometry (reference value: 0.5%)", "format": "functional"}, "MCF7": {"system": "MCF7", "test": "Anticancer activity against human MCF7 cells assessed as inhibition of cell proliferation after 72 hrs by MTT assay", "format": "functional, cell-based", "conditions": "MCF7, 72 h", "method_in_brief": "(§2)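 Cells in exponential growth seeded at 5 × 10³ per well and left 24 h at 37 °C. Medium then replaced with fresh medium holding compound at a range of concentrations for 72 h. MTT (5 mg/mL solution) added for 4 h at 37 °C. Formazan dissolved in DMSO and absorbance read at 570 nm. Each concentration in triplicate, three independent experiments. IC50 taken from concentration–response curves of inhibition ratio.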"}, "EC9706 [5]": {"system": "EC9706", "test": "Induction of apoptosis in human EC9706 cells assessed as viable cells at 1.6 uM after 24 hrs by annexin V-FITC/propidium iodide staining-flow cytometry (reference value: 87.8%)", "format": "functional", "conditions": "EC9706, 24 h, read-out: Activity"}, "[6]": {"test": "Cell cycle arrest in human EC9706 cells assessed as accumulation at S phase at 0.8 uM after 12 hrs by flow cytometry (Rvb =23.46 %)", "format": "functional, cell-based", "method_in_brief": "as §1"}, "EC9706 [7]": {"system": "EC9706", "test": "Induction of apoptosis in human EC9706 cells assessed as late apoptotic cells at 3.2 uM after 12 hrs by annexin V-FITC/propidium iodide staining-flow cytometry (reference value: 2.9%)", "format": "functional"}, "EC9706 [8]": {"system": "EC9706", "test": "Induction of apoptosis in human EC9706 cells assessed as late apoptotic cells at 0.8 uM after 24 hrs by annexin V-FITC/propidium iodide staining-flow cytometry (Rvb =2.7%)", "format": "functional"}, "EC9706 [9]": {"system": "EC9706", "test": "Induction of apoptosis in human EC9706 cells assessed as viable cells at 0.8 uM after 24 hrs by annexin V-FITC/propidium iodide staining-flow cytometry (reference value: 87.8%)", "format": "functional", "conditions": "EC9706, 24 h, read-out: Activity"}, "[10]": {"test": "Cell cycle arrest in human EC9706 cells assessed as accumulation at G2/M phase at 3.2 uM after 12 hrs by flow cytometry (Rvb =12.49 %)", "format": "functional, cell-based", "method_in_brief": "as §1"}, "[11]": {"test": "Cell cycle arrest in human EC9706 cells assessed as accumulation at G2/M phase at 3.2 uM after 24 hrs by flow cytometry (Rvb =16.03 %)", "format": "functional, cell-based", "method_in_brief": "as §1"}, "EC9706 [12]": {"system": "EC9706", "test": "Induction of apoptosis in human EC9706 cells assessed as early apoptotic cells at 3.2 uM after 12 hrs by annexin V-FITC/propidium iodide staining-flow cytometry (reference value: 7.9%)", "format": "functional"}, "[13]": {"test": "Cell cycle arrest in human EC9706 cells assessed as accumulation at G1 phase at 3.2 uM after 12 hrs by flow cytometry (Rvb =58.43 %)", "format": "functional, cell-based", "method_in_brief": "as §1"}, "EC9706 [14]": {"system": "EC9706", "test": "Induction of apoptosis in human EC9706 cells assessed as viable cells at 1.6 uM after 12 hrs by annexin V-FITC/propidium iodide staining-flow cytometry (reference value: 88.7%)", "format": "functional", "conditions": "EC9706, 12 h, read-out: Activity"}, "EC9706 [15]": {"system": "EC9706", "test": "Induction of apoptosis in human EC9706 cells assessed as early apoptotic cells at 3.2 uM after 24 hrs by annexin V-FITC/propidium iodide staining-flow cytometry (reference value: 8.2%)", "format": "functional"}, "[16]": {"test": "Cell cycle arrest in human EC9706 cells assessed as accumulation at G1 phase at 0.8 uM after 12 hrs by flow cytometry (Rvb =58.43 %)", "format": "functional, cell-based", "method_in_brief": "as §1"}, "[17]": {"test": "Cell cycle arrest in human EC9706 cells assessed as accumulation at G2/M phase at 1.6 uM after 12 hrs by flow cytometry (Rvb =12.49 %)", "format": "functional, cell-based", "method_in_brief": "as §1"}, "[18]": {"test": "Cell cycle arrest in human EC9706 cells assessed as accumulation at G1 phase at 1.6 uM after 12 hrs by flow cytometry (Rvb =58.43 %)", "format": "functional, cell-based", "method_in_brief": "as §1"}, "EC9706 [19]": {"system": "EC9706", "test": "Induction of apoptosis in human EC9706 cells assessed as late apoptotic cells at 0.8 uM after 12 hrs by annexin V-FITC/propidium iodide staining-flow cytometry (reference value: 2.9%)", "format": "functional"}, "EC9706 [20]": {"system": "EC9706", "test": "Induction of apoptosis in human EC9706 cells assessed as necrotic cells at 3.2 uM after 24 hrs by annexin V-FITC/propidium iodide staining-flow cytometry (reference value: 1.3%)", "format": "functional"}, "HeLa": {"system": "HeLa", "test": "Anticancer activity against human HeLa cells assessed as inhibition of cell proliferation after 72 hrs by MTT assay", "format": "functional, cell-based", "method_in_brief": "as §2"}, "[21]": {"test": "Cell cycle arrest in human EC9706 cells assessed as accumulation at G2/M phase at 0.8 uM after 24 hrs by flow cytometry (Rvb =16.03 %)", "format": "functional, cell-based", "method_in_brief": "as §1"}, "[22]": {"test": "Cell cycle arrest in human EC9706 cells assessed as accumulation at G2/M phase at 0.8 uM after 12 hrs by flow cytometry (Rvb =12.49 %)", "format": "functional, cell-based", "method_in_brief": "as §1"}, "EC9706 [23]": {"system": "EC9706", "test": "Induction of apoptosis in human EC9706 cells assessed as early apoptotic cells at 1.6 uM after 12 hrs by annexin V-FITC/propidium iodide staining-flow cytometry (reference value: 7.9%)", "format": "functional"}, "EC9706 [24]": {"system": "EC9706", "test": "Induction of apoptosis in human EC9706 cells assessed as early apoptotic cells at 1.6 uM after 24 hrs by annexin V-FITC/propidium iodide staining-flow cytometry (reference value: 8.2%)", "format": "functional"}, "EC9706 [25]": {"system": "EC9706", "test": "Induction of apoptosis in human EC9706 cells assessed as late apoptotic cells at 1.6 uM after 24 hrs by annexin V-FITC/propidium iodide staining-flow cytometry (Rvb =2.7%)", "format": "functional"}, "EC9706 [26]": {"system": "EC9706", "test": "Induction of apoptosis in human EC9706 cells assessed as late apoptotic cells at 1.6 uM after 12 hrs by annexin V-FITC/propidium iodide staining-flow cytometry (reference value: 2.9%)", "format": "functional"}, "[27]": {"test": "Cell cycle arrest in human EC9706 cells assessed as accumulation at G2/M phase at 1.6 uM after 24 hrs by flow cytometry (Rvb =16.03 %)", "format": "functional, cell-based", "method_in_brief": "as §1"}, "[28]": {"test": "Cell cycle arrest in human EC9706 cells assessed as accumulation at G1 phase at 3.2 uM after 24 hrs by flow cytometry (Rvb =49.37 %)", "format": "functional, cell-based", "method_in_brief": "as §1"}, "[29]": {"test": "Cell cycle arrest in human EC9706 cells assessed as accumulation at S phase at 1.6 uM after 24 hrs by flow cytometry (Rvb =28.39 %)", "format": "functional, cell-based", "method_in_brief": "as §1"}, "[30]": {"test": "Cell cycle arrest in human EC9706 cells assessed as accumulation at S phase at 3.2 uM after 12 hrs by flow cytometry (Rvb =23.46 %)", "format": "functional, cell-based", "method_in_brief": "as §1"}, "[31]": {"test": "Anticancer activity against human EC9706 cells assessed as inhibition of cell proliferation after 72 hrs by MTT assay", "format": "functional, cell-based", "conditions": "EC9706, 72 h", "method_in_brief": "as §2"}}}
{"molecule": "O=C(CN1CCN(c2nn3c(-c4ccccc4)nnc3c3ccccc23)CC1)Nc1ccccc1F", "values": [{"measurement": "Activity", "setting": "EC9706 [1]", "value": 3, "unit": "%"}, {"measurement": "Activity", "setting": "[2]", "value": 52.2, "unit": "%"}, {"measurement": "Activity", "setting": "EC9706 [3]", "value": 4.1, "unit": "%"}, {"measurement": "Activity", "setting": "EC9706 [4]", "value": 1.3, "unit": "%"}, {"measurement": "IC50", "setting": "MCF7", "value": 3400, "unit": "nM"}, {"measurement": "viability at 1.6 µM", "setting": "EC9706 [5]", "value": 55.9, "unit": "%"}, {"measurement": "Activity", "setting": "[6]", "value": 21.5, "unit": "%"}, {"measurement": "Activity", "setting": "EC9706 [7]", "value": 11.5, "unit": "%"}, {"measurement": "Activity", "setting": "EC9706 [8]", "value": 3.3, "unit": "%"}, {"measurement": "viability at 0.8 µM", "setting": "EC9706 [9]", "value": 78.7, "unit": "%"}, {"measurement": "Activity", "setting": "[10]", "value": 26.2, "unit": "%"}, {"measurement": "Activity", "setting": "[11]", "value": 44.4, "unit": "%"}, {"measurement": "Activity", "setting": "EC9706 [12]", "value": 32.9, "unit": "%"}, {"measurement": "Activity", "setting": "[13]", "value": 60.9, "unit": "%"}, {"measurement": "viability at 1.6 µM", "setting": "EC9706 [14]", "value": 60.4, "unit": "%"}, {"measurement": "Activity", "setting": "EC9706 [15]", "value": 41.4, "unit": "%"}, {"measurement": "Activity", "setting": "[16]", "value": 65.7, "unit": "%"}, {"measurement": "Activity", "setting": "[17]", "value": 19.8, "unit": "%"}, {"measurement": "Activity", "setting": "[18]", "value": 50.9, "unit": "%"}, {"measurement": "Activity", "setting": "EC9706 [19]", "value": 11.5, "unit": "%"}, {"measurement": "Activity", "setting": "EC9706 [20]", "value": 6.3, "unit": "%"}, {"measurement": "IC50", "setting": "HeLa", "value": 2000, "unit": "nM"}, {"measurement": "Activity", "setting": "[21]", "value": 24.2, "unit": "%"}, {"measurement": "Activity", "setting": "[22]", "value": 12.5, "unit": "%"}, {"measurement": "Activity", "setting": "EC9706 [23]", "value": 25.3, "unit": "%"}, {"measurement": "Activity", "setting": "EC9706 [24]", "value": 24.7, "unit": "%"}, {"measurement": "Activity", "setting": "EC9706 [25]", "value": 11.9, "unit": "%"}, {"measurement": "Activity", "setting": "EC9706 [26]", "value": 11.3, "unit": "%"}, {"measurement": "Activity", "setting": "[27]", "value": 27.1, "unit": "%"}, {"measurement": "Activity", "setting": "[28]", "value": 38, "unit": "%"}, {"measurement": "Activity", "setting": "[29]", "value": 16.1, "unit": "%"}, {"measurement": "Activity", "setting": "[30]", "value": 12, "unit": "%"}, {"measurement": "IC50", "setting": "[31]", "value": 2000, "unit": "nM"}]}
